Calls of active or inactive are those of the source. Cut-off read from the data, not from the text of the source, unless noted: active = inhibition above about 30%; inactive = the rest.
Legend:
[1] = HUVEC growth inhibition – cell-based, human, primary screen (AID 575;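 active = viability at or below 30% in both replicate assays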;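 note: 100% = median of untreated cell wells with 0.1% DMSO on each plate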); conditions: HUVEC proliferation, CellTiter-Glo luminescence, 72 h; at 10 µM; stronger effect = lower value
Summary of the method: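 System – primary HUVEC, no more than 12 passages · Medium – Low-serum (2% FBS) EBM, supplemented · Times – 72 h exposure, 37 °C, 5% CO2, 30 min RT equilibration · Measured by – luminescent ATP assay · Read-out – % viability relative to median vehicle-well signal on each plate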

[2] = H69AR cell proliferation blockers – human, duplicate replicates, primary screen (AID 580;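 active = viability at or under a set limit in both replicates, limit being median viability minus 3 SD, cut at about 48% in these data, passing the limit was not always enough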;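 note: 100% = mean luminescence of untreated wells and 0% = no signal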); conditions: H69AR lung tumor cells viability, ATP luminescence, 72 h; at 10 µM; stronger effect = lower value
[3] = MRP1 drug-resistance reversers in H69AR cells – cell-based, doxorubicin co-treatment, pilot screen (AID 601;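 active = viability loss from added drug above about 55%, and viability with drug at most 40%, in both replicates, limit read from the data, passing the limit was not always enough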); conditions: CellTiter-Glo, 72 h, at 10 µM; for differential viability (reversal): stronger effect = higher value
[4] = yeast transport mutant growth inhibition pilot in 384-well plates, post-Golgi transport modulator project (AID 636; in the data active = inhibition above about 31%); conditions: absorbance 615 nm, about 18 h, stronger effect = higher value
[5] = growth suppression of yeast trafficking mutant, preliminary HTS, modulators of trafficking downstream of Golgi apparatus project, 1536-format plate, OD 615 nm (AID 637); conditions: yeast transport mutant growth, absorbance 615 nm, 18 h; stronger effect = higher value
[6] = H69AR cells + 2 uM doxorubicin, measured here: viability with 2 uM doxorubicin, stronger effect = lower value
[7] = H69AR cells, compound alone cytotoxicity

Structure (SMILES)	viability [1]	viability [2]	differential viability (reversal) ([3]; H69AR cells + 2 uM doxorubicin)	viability [3, 6] [%]	viability [3, 7] [%]	inhibition [4]	inhibition [5]
Cc1nc(SCC(=O)NCc2ccco2)c2c(C)c(C)sc2n1	81.7% (inactive)	86.6% (inactive)	15.1% (inactive)	71.4	86.6	-2.86% (inactive)	-0.79% (inactive)
Cc1nn(CC(O)Cn2c3c(c4ccccc42)CCN(C)C3=O)c(C)c1Br (centres undefined)	52.8% (inactive)	69.8% (inactive)	-12.1% (inactive)	81.9	69.8	-4% (inactive)	-2.54% (inactive)
COC(=O)Cc1c(C)nc2nc(-c3ccccc3)[nH]n2c1=O	90.8% (inactive)	102% (inactive)	-4.13% (inactive)	106	102	0.53% (inactive)	-5.56% (inactive)
Cc1cc(C(F)(F)F)nc(SCC(=O)NC2=NC(=O)C(C)S2)n1 (centres undefined)	96% (inactive)	100% (inactive)	16.8% (inactive)	83.6	100	-2.27% (inactive)	-7.3% (inactive)
c1ccc(-c2noc(-c3cccnc3)n2)nc1	84.8% (inactive)	72.1% (inactive)	4.56% (inactive)	67.5	72.1	-3.77% (inactive)	6.67% (inactive)
C=C(C)Cn1c(CCNC(=O)CC)nc2ccccc21	100% (inactive)	104% (inactive)	12.7% (inactive)	91.4	104	-3.95% (inactive)	-0.63% (inactive)
COc1nc(OC)nc(N2CCC(NC(=O)C(Cc3ccc(C(C)C)cc3)NC(C)=O)CC2)n1 (centres undefined)	110% (inactive)	64.4% (inactive)	-3.67% (inactive)	68	64.4	-7.5% (inactive)	1.59% (inactive)
O=C(CCN1CCOCC1)Nc1ccc2c(c1)CCC2	79.7% (inactive)	93.7% (inactive)	6.83% (inactive)	86.8	93.7	-5.26% (inactive)	-4.13% (inactive)
Cc1ccc(CSc2nc3c(c(=O)[nH]2)C(c2ccncc2)C2=C(CCCC2=O)N3)cc1 (centres undefined)	72.5% (inactive)	97.9% (inactive)	6.75% (inactive)	91.1	97.9	-3.03% (inactive)	2.22% (inactive)
O=C(Cc1cccs1)NCc1ccc(F)cc1	98% (inactive)	99.6% (inactive)	5.21% (inactive)	94.4	99.6	-3.6% (inactive)	3.33% (inactive)
Cn1c(Cc2cccs2)nnc1SCC(=O)N1CCc2ccccc21	94.1% (inactive)	84.3% (inactive)	-9.72% (inactive)	94	84.3	-0.66% (inactive)	-8.1% (inactive)
CCCC(=O)Nc1ccccc1-c1nnn(CC(=O)Nc2ccc(OC)cc2)n1	73.8% (inactive)	83.1% (inactive)	-14.1% (inactive)	97.2	83.1	-3.33% (inactive)	5.4% (inactive)
COC(=O)c1[nH]c2ccc(C)cc2c1NC(=O)CN1CCCc2ccccc21	48.2% (inactive)	67.6% (inactive)	-15.6% (inactive)	83.2	67.6	-5.73% (inactive)	0.79% (inactive)
O=C(CCNC(=O)c1ccc(Br)o1)NC1CCCC1	87% (inactive)	95.1% (inactive)	16.9% (inactive)	78.2	95.1	-4.4% (inactive)	4.29% (inactive)
Nc1nc(-c2ccc(Cl)cc2)cc(C(F)(F)F)n1	107% (inactive)	105% (inactive)	13.3% (inactive)	91.3	105	-1.82% (inactive)	-1.11% (inactive)
Nc1nc(-c2ccc(Cl)cc2)nn1C(=O)c1cccnc1	98.2% (inactive)	96.4% (inactive)	0.94% (inactive)	95.5	96.4	0.13% (inactive)	4.29% (inactive)
CCOC(=O)c1c(C)oc2ccc(O)c(CN(C)C)c12	77.4% (inactive)	87.3% (inactive)	3.6% (inactive)	83.7	87.3	-6.1% (inactive)	2.22% (inactive)
Cc1noc(NS(=O)(=O)c2ccc(NC(=O)CCC3CCCC3)cc2)c1C	88.9% (inactive)	94% (inactive)	11.6% (inactive)	82.4	94	-4.03% (inactive)	-0.16% (inactive)
Cc1nc2cc(CO)ccc2n1C	93.1% (inactive)	98.1% (inactive)	9.13% (inactive)	89	98.1	-5.97% (inactive)	-1.9% (inactive)

Structure (SMILES)	viability [1]	viability [2]	differential viability (reversal) ([3]; H69AR cells + 2 uM doxorubicin)	viability [3, 6] [%]	viability [3, 7] [%]	inhibition [4]	inhibition [5]
O=C(Cc1nn[nH]n1)NCCC1=CCCCC1	82.8% (inactive)	95.7% (inactive)	4.6% (inactive)	91.1	95.7	-1.04% (inactive)	-4.76% (inactive)
CC(=O)NCC(=O)OC(C)C(=O)Nc1ccc(C(C)=O)cc1 (centres undefined)	97.1% (inactive)	95.2% (inactive)	-2.15% (inactive)	97.3	95.2	-6.75% (inactive)	-5.4% (inactive)
COc1ccccc1-n1cnnc1SCC(=O)c1ccc[nH]1	106% (inactive)	108% (inactive)	9.87% (inactive)	98.1	108	-2.21% (inactive)	2.54% (inactive)
Cc1ccc2c(COn3nnc4ccc(S(=O)(=O)N(C)C)cc43)cc(=O)oc2c1C	79.5% (inactive)	72.1% (inactive)	-3.53% (inactive)	75.6	72.1	-1.04% (inactive)	2.7% (inactive)
O=C(CSc1nc2c(sc3ccccc32)c(=O)n1Cc1ccco1)NCC1CCCO1 (centres undefined)	78.8% (inactive)	81.2% (inactive)	-4.63% (inactive)	85.8	81.2	-1.17% (inactive)	5.71% (inactive)
CCCC(C)C1C(C#N)=C(N)Oc2cc(C)oc(=O)c21 (centres undefined)	98.4% (inactive)	85.7% (inactive)	-6.91% (inactive)	92.6	85.7	-2.5% (inactive)	4.76% (inactive)
Nc1nc(C(=O)N2CCOCC2)nn1S(=O)(=O)c1ccc(Cl)cc1	99.1% (inactive)	95.2% (inactive)	-1.83% (inactive)	97	95.2	-1.3% (inactive)	-0.95% (inactive)
O=C(Cc1ccccc1)Nc1ccc(CN2CCOCC2)cc1	105% (inactive)	97.3% (inactive)	6.05% (inactive)	91.2	97.3	-4.67% (inactive)	-2.38% (inactive)
CC(=O)Nc1ccc2nc(-c3cccnc3)[nH]c2c1	98.6% (inactive)	80.7% (inactive)	-11.3% (inactive)	92	80.7	3.51% (inactive)	11.1% (inactive)
CSc1ccccc1NC(=O)CN(Cc1ccccc1)S(C)(=O)=O	82.7% (inactive)	93.1% (inactive)	7.95% (inactive)	85.2	93.1	-0.78% (inactive)	10.6% (inactive)
CCOC(=O)CS(=O)(=O)c1nc(-c2ccccc2)cc(C(F)(F)F)n1	5.62% (active)	1.61% (active)	0.47% (inactive)	1.14	1.61	0.39% (inactive)	-0.63% (inactive)
CCC(C)c1ccc(NC(=O)C2CC2)cc1 (centres undefined)	88.6% (inactive)	90.3% (inactive)	9.41% (inactive)	80.9	90.3	-1.82% (inactive)	2.06% (inactive)
CCCc1ccc(C(C)NC(=O)c2cnccn2)cc1 (centres undefined)	87.3% (inactive)	100% (inactive)	16.6% (inactive)	83.5	100	-5.26% (inactive)	2.06% (inactive)
O=C(O)C1CC=CCC1C(=O)Nc1cccc(C(=O)N2CCCCC2)c1 (centres undefined)	107% (inactive)	91.9% (inactive)	7.67% (inactive)	84.2	91.9	-5.2% (inactive)	9.21% (inactive)
CCc1ccc(NC(=O)CS(=O)CC(=O)NCC2OCCc3ccccc32)cc1 (centres undefined)	101% (inactive)	99.1% (inactive)	4.08% (inactive)	95	99.1	-0.93% (inactive)	1.75% (inactive)
COC(=O)c1ccc(C2CC(=O)Nc3cc(OC)c(OC)c(OC)c32)cc1 (centres undefined)	83.6% (inactive)	89.4% (inactive)	11.6% (inactive)	77.8	89.4	-3.47% (inactive)	0.63% (inactive)
Nc1nnc(-c2cc3ccccc3oc2=O)s1	91.8% (inactive)	91.7% (inactive)	0.3% (inactive)	91.4	91.7	-0.66% (inactive)	2.38% (inactive)
COCCn1nnnc1C(C(C)C)N(Cc1cccnc1)Cc1ccccc1Cl (centres undefined)	96.4% (inactive)	83.8% (inactive)	34.7% (inactive)	49	83.8	-2.34% (inactive)	2.06% (inactive)

Reference: PubChem BioAssay
